Screening results deposited in PubChem BioAssay by several laboratories.
CendR NRP1 mod: NRP-1/CendR interaction modulation | FAM-RPARPAR peptide binding to NRP-1, fluorescence polarization | inhibition, % at 25 µM | 0.85% of 360,000 active | AID 602438;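 active = inhibition or corrected inhibition above about 18%, plus a signal ratio from 0.5 to 1.5, limit read from the data, passing the limit was not always enough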
PLC-beta3 inh: inhibitors of human phospholipase C beta3. Purified PLC-beta3, fluorogenic substrate, fluorescence. inhibition, % at 12.2 µM. 0.18% of 370,000 active. AID 720704; in the data active = inhibition above about 11%;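 also: 0% = median of compound wells on plate and 100% = full blocker control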
PLC-gamma1 inh: PLC-gamma1 (human) inhibition, primary screen. P19174. purified PLC-gamma1, fluorogenic substrate, fluorescence. inhibition, % at 12.2 µM. 0.84% of 370,000 active; in the data active = inhibition above about 9.5%
proKLK7 act: activates the human kallikrein-7 zymogen; P49862; purified proKLK7, EDANS-DABCYL substrate fluorescence; 100% is mature enzyme control, 0% vehicle; 0.9% of 370,000 active; activation, % at 7 µM;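 active = activation above the mean of all tested compounds plus 3 SD, computed per campaign excluding outliers beyond control limits, cut at about 13% in these data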
Tn7 DDE FP: DD(E)-Tn7 binding inhibition, primary FP screen | P02675 | FP displacement of FITC-Tn7 peptide from fibrin DD(E); 0% = median of compound wells per plate | inhibition, % at 8.3 µM | 0.13% of 370,000 active;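 active = inhibition above the mean of compounds falling within the control limits plus 3 SD of them, cut at about 14% in these data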;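 also: 0% = plate median of compound wells and 100% = 10 µM Aha-Tn7 peptide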
Target sequence (P02675 whole entry, looked up): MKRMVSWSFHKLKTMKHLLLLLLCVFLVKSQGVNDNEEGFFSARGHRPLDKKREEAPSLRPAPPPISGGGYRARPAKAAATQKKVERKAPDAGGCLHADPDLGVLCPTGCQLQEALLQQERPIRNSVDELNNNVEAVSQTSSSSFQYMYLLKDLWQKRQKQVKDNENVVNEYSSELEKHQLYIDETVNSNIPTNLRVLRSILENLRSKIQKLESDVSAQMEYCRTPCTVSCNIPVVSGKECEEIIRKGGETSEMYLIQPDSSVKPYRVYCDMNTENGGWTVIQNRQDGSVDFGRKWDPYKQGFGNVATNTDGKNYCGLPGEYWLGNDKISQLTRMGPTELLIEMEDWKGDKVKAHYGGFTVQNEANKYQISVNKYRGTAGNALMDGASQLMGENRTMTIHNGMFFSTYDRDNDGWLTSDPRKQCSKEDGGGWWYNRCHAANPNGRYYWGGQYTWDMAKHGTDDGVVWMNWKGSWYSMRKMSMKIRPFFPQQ
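Assay system: Fibrin-DD(E) protein isolated from polymerized human fibrin clots; read-out basis: percent inhibition; medium: Tris/NaCl/CaCl2 buffer, pH 7.8; signal: FP measurement; incubation: 10 min plus 3 h, room temperature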
DDE Tn6 FP inh: DD(E)-Tn6 binding inhibition, primary FP screen | 0.21% of 370,000 active | inhibition, % at 8.3 µM | Fibrin DD(E) TRITC-Tn6 fluorescence polarization displacement;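 active = inhibition above a per-campaign cutoff: mean of compounds within control limits plus 3 SD, cut at about 15% in these data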;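 also: 0% = median of all compound wells on the plate and 100% = blocking peptide control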
proKLK7 act conf: confirmation of human kallikrein-7 zymogen activators; shares compounds with proKLK7 act; purified proKLK7, EDANS-DABCYL substrate fluorescence; scaled: vehicle 0, mature enzyme 100; activation, % at 7 µM; 68% of 3,200 active; AID 686949;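 active = activation, as change over the incubation, above the mean of all tested compounds plus 3 SD, cut at about 13% in these data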
EDANS-DABCYL int: optically interferes with EDANS-DABCYL signal, flagging KLK7 hits | 80% of 3,200 active | EDANS-DABCYL substrate fluorescence interference, no enzyme, 4 h; solvent 0%, active enzyme control 100% | activation, % at 7 µM | AID 686952 | shares compounds with proKLK7 act;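 active = activation above the all-compound mean plus 3 SD, ignoring values outside control-based bounds, cut at about 4.8% in these data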;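 also: value is the 4 h activation minus the activation read at time zero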
* hit, by the source's call; i = inactive; . = no result given. An excerpt weighted towards active compounds, which were near 3% of everything screened.

SMILES | CendR NRP1 mod | PLC-beta3 inh | PLC-gamma1 inh | proKLK7 act | Tn7 DDE FP | DDE Tn6 FP inh | proKLK7 act conf | EDANS-DABCYL int
Cc1ccc(S(=O)(=O)N(C)C)cc1NC(=O)c1sccc1Cl | 0 | -5 | 1 | 0 | 1 | -7 | . | .
CCOC(=O)[C@@]12CN(C(=O)OC(C)(C)C)CC=C1N(Cc1ccc(OC)cc1)C(=O)[C@H]2CC(=O)N1CCCCC1 | . | 0 | -2 | 0 | -4 | 0 | . | .
CC(=O)Oc1ccc2c(C)cc(=O)oc2c1 | -14 | i | i | 60* | 3 | -2 | 540* | 531*
CCCc1cc(=O)oc2c3c(cc(OCC(=O)N4CCC(C(=O)O)CC4)c12)OC(C)(C)CC3 | -8 | i | i | 65* | 1 | 2 | 77* | 76*
N#Cc1ccccc1NC(=S)NC(=O)c1cccs1 | 8 | -22 | -11 | 14* | 2 | -2 | 14* | 16*
CC1CN(Cc2c(O)ccc3c(=O)c(-c4ccccc4)coc23)CC(C)O1 (stereo unspecified) | 38* | i | i | 82* | -2 | 4 | 27* | 26*
Nc1ccc(-c2nc3ncccc3o2)cc1 | 5 | i | i | 39* | -11 | 1 | 58* | 71*
Cc1oc2c(CN3CCCCC3C)c(O)ccc2c(=O)c1-c1ccccc1 (stereo unspecified) | -3 | i | i | 34* | -5 | -1 | 47* | 59*
NC(=O)[C@H]1CC2(CC(c3cccc(NC(=O)CC(c4ccccc4)c4ccccc4)c3)=NO2)CN1C(=O)CC(c1ccccc1)c1ccccc1 (stereo partly specified) | 18 | 0 | 1 | 0 | -6 | -4 | . | .
Cc1cccc(CNc2ncnc3ccc(-c4ccoc4)cc23)c1 | 18 | -14 | -10 | -4 | -5 | -2 | . | .
O=C(NCc1ccco1)c1cc2ccc(O)cc2oc1=O | -10 | i | i | 49* | 0 | 4 | 58* | 71*
Cc1cc(C)c2c(n1)nn1c(C)c(CCC(=O)NCc3ccco3)c(C)nc21 | -6 | i | -474 | 15* | -2 | 0 | -23 | -26
COC(=O)[C@@H]1N=C(c2ccc(OC)cc2)O[C@]12C(=O)N(Cc1cn(-c3ccccc3)nn1)c1cccc(Cl)c12 | . | 3 | -1 | 0 | 6 | 2 | . | .
Cn1c(=O)c2cc(NC(=O)CCc3cccnc3)ccc2n1Cc1cccc(C(F)(F)F)c1 | -34 | -347 | -267 | 5 | -5 | 5 | . | .
C[N+]1=C(/C=C/Nc2ccccc2Cl)C(C)(C)c2ccccc21 | -13 | -6 | -7 | 0 | 3 | 7 | . | .
O=C(Oc1coc(CSc2ncccn2)cc1=O)c1ccc([N+](=O)[O-])cc1 | . | 3 | -1 | . | 4 | 7 | . | .
CCOc1ccccc1-c1cnc(NC)cn1 | 6 | -256 | -199 | 15* | 2 | 1 | 31* | 28*
CCCN1CCS(=O)(=O)N(Cc2cn(Cc3ccc(OC)cc3)nn2)C(C(=O)OC)C1 (stereo unspecified) | . | -2 | -3 | 0 | 0 | -5 | . | .
CC(=O)Nc1ccc2c(c1)C(=O)N(C)[C@H]1CC[C@H](CC(=O)NCc3ccc(F)cc3)O[C@@H]1CO2 | . | 7 | 6 | -1 | 3 | -1 | . | .
COC(=O)[C@]12C[C@H](CC(=O)N3CCN(C(=O)C4CC4)CC3)C(=O)N(Cc3cccc4ccccc34)C1=C[C@H](C1CCCC1)O[C@@H]2C | . | 4 | 3 | 0 | 3 | 1 | . | .
COC(=O)c1ccc(C(=O)OC)c(NC(=O)Oc2ccccc2)c1 | 3 | i | i | 38* | 7 | -1 | 75* | 75*
COc1ccc(N=C(N)NC(=O)OCc2ccccc2)cc1 | . | 0 | 0 | 0 | 8 | -9 | . | .
C=CCCC(=O)N[C@H]1CC[C@@]23CCCN2C(=O)CCC[C@H]3[C@H]1CCC | . | 4 | 4 | . | -2 | 9 | . | .
